Data set [1] is described as follows: Cytotoxicity against human C32 cells after 4 days. The format is cell-based. In short, it runs like this:
(§1)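 Cells seeded in 96-well plates at 7,500 (A549) or 15,000 (C32, C32-TG) per well; compounds added at serial dilutions 24 h later. Incubated four days at 37°C, then trypsinized and counted with a Coulter Counter. CC50 is the concentration giving 50% proliferation versus untreated cells, obtained by extrapolation; mean ± SEM of two or three independent tests.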

Data set [2] has as its system Plasmodium falciparum. Briefly: Antimalarial activity against chloroquine-resistant Plasmodium falciparum W2 infected in erythrocytes assessed as inhibition of [3H]-hypoxanthine incorporation after 6 days. In kind it is functional, organism-based.
Data set [3] in a line: Cytotoxicity against human A549 cells after 4 days. In kind it is cell-based. In short, it runs like this: as §1
For data set [4], the system named is Plasmodium falciparum. Briefly: Antimalarial activity against chloroquine-sensitive Plasmodium falciparum D6 infected in erythrocytes assessed as inhibition of [3H]-hypoxanthine incorporation after 6 days. The format is functional, organism-based.
Data set [5] in a line: Cytotoxicity against human HGPRT-deficient thioguanine-resistant C32TG cells after 4 days. In kind it is cell-based. In short, it runs like this: as §1
Data set [6] is described as follows: Inhibition of Plasmodium falciparum HGXPRT by spectrophotometric assay. In short, it runs like this: (§2)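 Spectrophotometric assay at 25°C in 0.1 M Tris-HCl, 10 mM MgCl2, pH 7.4. PRib-PP was the variable substrate and guanine the fixed substrate at a saturating 60 μM. Values are apparent Ki, since only one concentration of the second substrate was used, calculated from Km(app) = Km(1+[I]/Ki(app)).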

Data set [7] concerns the target T1, Hypoxanthine-guanine phosphoribosyltransferase (Homo sapiens, UniProt P00492).
T1 sequence (P00492 whole entry): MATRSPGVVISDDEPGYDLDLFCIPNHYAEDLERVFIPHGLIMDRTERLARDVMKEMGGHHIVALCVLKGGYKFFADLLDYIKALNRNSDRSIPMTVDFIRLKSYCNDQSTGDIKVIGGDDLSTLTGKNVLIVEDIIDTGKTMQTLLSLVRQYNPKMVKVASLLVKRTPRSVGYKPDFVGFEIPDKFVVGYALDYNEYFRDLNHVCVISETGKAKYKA
Put plainly: Inhibition of human HGPRT by spectrophotometric assay. In short, it runs like this: as §2

CC50, IC50 and Ki data for 16 compounds are collected here from ChEMBL document CHEMBL3603793, “Antimalarial activity of prodrugs of N-branched acyclic nucleoside phosphonate inhibitors of 6-oxopurine phosphoribosyltransferases” (Bioorg Med Chem, 2015).

Structures are written as SMILES. Bounds are passed on as bounds.

One may read the CC50 as the concentration giving 50% cytotoxicity. By IC50 is commonly meant the point on the concentration scale where inhibition reaches its midpoint. The Ki is a measure of affinity in units of concentration, obtained from inhibition or displacement. Read a high Ki as lower affinity.

As to `CC(C)OC(=O)[C@H](Cc1ccccc1)NP(=O)(CCN(CCOCc1ccccc1)CCn1cnc2c(=O)[nH]c(N)nc21)N[C@@H](Cc1ccccc1)C(=O)OC(C)C`, the CC50 at 96 h in data set [1] worked out at 17 µM; in data set [3], 20 µM; in data set [5], 23 µM. For the same compound, the figures for the IC50 in the data set on Plasmodium falciparum [2] and with Plasmodium falciparum [4] were 2.9 µM and 1.6 µM, respectively.

With `CCOC(=O)[C@H](Cc1ccccc1)NP(=O)(CCN(CCn1cnc2c(=O)[nH]c(N)nc21)CCP(=O)(N[C@@H](Cc1ccccc1)C(=O)OCC)N[C@@H](Cc1ccccc1)C(=O)OCC)N[C@@H](Cc1ccccc1)C(=O)OCC`, the CC50 at 96 h stood at 51 µM in data set [1], 144 µM in data set [3] and 53 µM in data set [5]. For the same compound, the IC50 was 7.4 µM with Plasmodium falciparum [2] and 6.3 µM in the data set on Plasmodium falciparum [4].

For `O=c1[nH]cnc2c1ncn2CCN(CCP(=O)(O)O)CP(=O)(O)O`, the Ki in data set [6] is 6 µM; in data set [7], 10 µM.

Take `CCOC(=O)[C@H](Cc1ccccc1)NP(=O)(CCN(CCC(=O)OC)CCn1cnc2c(=O)[nH]c(N)nc21)N[C@@H](Cc1ccccc1)C(=O)OCC`: the CC50 at 96 h in data set [1], in data set [3] and in data set [5] was above 300 µM each time. The IC50 in the data set with Plasmodium falciparum [2] was found to be 5.6 µM; with Plasmodium falciparum [4], 11.8 µM.

For the compound `CCOC(=O)[C@H](Cc1ccccc1)NP(=O)(CCN(CCCC(=O)OC)CCn1cnc2c(=O)[nH]c(N)nc21)N[C@@H](Cc1ccccc1)C(=O)OCC`, the CC50 at 96 h in data set [1] is 234 µM; in data set [3], at least 232 µM; in data set [5], at least 246 µM. The half-maximal inhibitory concentration (IC50) in the data set with Plasmodium falciparum [2] turned out to be 5.7 µM; in the data set on Plasmodium falciparum [4], 8.6 µM.

Consider `CCOC(=O)[C@H](Cc1ccccc1)NP(=O)(CCN(CCn1cnc2c(=O)[nH]cnc21)CCP(=O)(N[C@@H](Cc1ccccc1)C(=O)OCC)N[C@@H](Cc1ccccc1)C(=O)OCC)N[C@@H](Cc1ccccc1)C(=O)OCC`, for which the half-maximal cytotoxic concentration (CC50) at 96 h came to 48 µM in data set [1], 79 µM in data set [3] and 48 µM in data set [5]. The concentration for half-maximal inhibition (IC50) in the data set on Plasmodium falciparum [2] is 2.7 µM; in the data set on Plasmodium falciparum [4], 3.1 µM.

`CCOC(=O)[C@H](Cc1ccccc1)NP(=O)(CCN(CCC(=O)OC)CCn1cnc2c(=O)[nH]cnc21)N[C@@H](Cc1ccccc1)C(=O)OCC`: the CC50 at 96 h was above 300 µM in data set [1], 70 µM in data set [3] and 212 µM in data set [5]. Further, the IC50 in the data set with Plasmodium falciparum [2] worked out at 2.9 µM; in the data set on Plasmodium falciparum [4] it was 3.5 µM.

Regarding `O=c1[nH]cnc2c1ncn2CCN(CCOCc1ccccc1)CCP(=O)(O)O`, the Ki was determined as 4.3 µM in data set [6] and 13 µM in data set [7].

With `Nc1nc2c(ncn2CCN(CCOCc2ccccc2)CCP(=O)(O)O)c(=O)[nH]1`, the Ki turned out to be 2.4 µM in data set [6] and 1.9 µM in data set [7].

For `CCOC(=O)[C@H](Cc1ccccc1)NP(=O)(CCN(CCn1cnc2c(=O)[nH]c(N)nc21)CP(=O)(N[C@@H](Cc1ccccc1)C(=O)OCC)N[C@@H](Cc1ccccc1)C(=O)OCC)N[C@@H](Cc1ccccc1)C(=O)OCC`, the values for the CC50 at 96 h in data set [1], in data set [3] and in data set [5] were 65 µM, above 300 µM and 56 µM, respectively. The IC50 in the data set on Plasmodium falciparum [2] worked out at 4.6 µM; with Plasmodium falciparum [4], 10.4 µM.

As for `Nc1nc2c(ncn2CCN(CCP(=O)(O)O)CC(O)CO)c(=O)[nH]1` (configuration not stated), the Ki in data set [6] and in data set [7] was 0.6 µM throughout.

Turning to `CC(C)OC(=O)[C@H](Cc1ccccc1)NP(=O)(CCN(CCOCc1ccccc1)CCn1cnc2c(=O)[nH]cnc21)N[C@@H](Cc1ccccc1)C(=O)OC(C)C`, the CC50 at 96 h in data set [1] stood at 13 µM; in data set [3] it was 23 µM; in data set [5], 18 µM. Besides, the IC50 in the data set with Plasmodium falciparum [2] turned out to be 2.8 µM; in the data set on Plasmodium falciparum [4], 1.5 µM.

Consider `Nc1nc2c(ncn2CCN(CCP(=O)(O)O)CP(=O)(O)O)c(=O)[nH]1`, for which the inhibitory constant (Ki) in data set [6] came out at 1 µM; in data set [7] it was 2 µM.

Take `O=c1[nH]cnc2c1ncn2CCN(CCP(=O)(O)O)CC(O)CO` (configuration not stated): the inhibitory constant (Ki) in data set [6] stood at 5 µM; in data set [7], 3.8 µM.

`CCOC(=O)[C@H](Cc1ccccc1)NP(=O)(CCN(CCn1cnc2c(=O)[nH]cnc21)CP(=O)(N[C@@H](Cc1ccccc1)C(=O)OCC)N[C@@H](Cc1ccccc1)C(=O)OCC)N[C@@H](Cc1ccccc1)C(=O)OCC`: the 50% cytotoxic concentration (CC50) at 96 h in data set [1] was 23 µM; in data set [3], 41 µM; in data set [5], 25 µM. The IC50 was determined as 1.6 µM with Plasmodium falciparum [2] and 4.7 µM in the data set on Plasmodium falciparum [4].

In the case of `CCOC(=O)[C@H](Cc1ccccc1)NP(=O)(CCN(CCCC#N)CCn1cnc2c(=O)[nH]cnc21)N[C@@H](Cc1ccccc1)C(=O)OCC`, the results for the cytotoxic concentration (CC50) at 96 h in data set [1], in data set [3] and in data set [5] were 102 µM, 30 µM and 89 µM, respectively. The results for the IC50 in the data set with Plasmodium falciparum [2] and in the data set with Plasmodium falciparum [4] were 5.5 µM and 4.2 µM, respectively.
